From ChEMBL document CHEMBL1667761, “3-benzylamino-β-carboline derivatives induce apoptosis through G2/M arrest in human carcinoma cells HeLa S-3” (Eur J Med Chem, 2011)
Active and inactive are the calls of the source. The rule behind the calls is not given here.

Key:
[1] = Antitumor activity against human HeLaS3 cells after 24 to 72 hrs by MTT assay; format: functional, cell-based, HeLa S3
Outline: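 HeLa S-3 cells (MEM, 10% FBS, HEPES, NEAA, 2 mM L-glutamine, 5% CO2, 37 °C) seeded at 2 × 10⁴ cells/ml and cultured 3 h before exposure for 24–72 h at 37 °C. MTT (2 mg/ml) added for 4 h at 37 °C, formazan dissolved in DMSO, A540 read. Viability is expressed as % of control. IC50 is the concentration giving 50% growth inhibition, mean ± S.D. of four independent experiments run in triplicate.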

[2] = Cell cycle arrest in human HeLaS3 cells assessed as accumulation at S phase at 1 uM after 12 hrs by flow cytometry; format: functional, cell-based; details: HeLa S3
Outline: (§1)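 HeLa S-3 cells exposed for 6, 12 or 24 h. Cells washed twice in ice-cold PBS, fixed in ice-cold 70% ethanol, and resuspended with 0.1 mg/ml RNase. Stained with […] PI and analysed by flow cytometry. Phase distribution (sub-G1, G1, S, G2/M) is reported as percentage of cells. Controls were untreated.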

HeLa S3 [3] = test: Induction of apoptosis in human HeLaS3 cells assessed as cleaved caspase-3 at 5 times IC50 by Western blot method; format: functional, cell-based
Outline: (§2)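 HeLa S-3 cells treated for 24 h at 5-fold the IC50, alongside non-treated controls. Cells lysed in RIPA buffer (pH 8.0) with protease inhibitors and the whole-cell extract separated by SDS-PAGE, then transferred to PVDF. Blots blocked in 5% skim milk/TTBS and probed with anti-cdc2, cdk2 or cleaved caspase-3 antibodies (1:1000). β-actin (1:5000) served as loading control. Detection by HRP secondary antibody and ECL.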

[4] = Cell cycle arrest in human HeLaS3 cells assessed as accumulation at sub-G1 phase at 1 uM after 6 hrs by flow cytometry; format: functional, cell-based; details: HeLa S3; outline: as §1
[5] = Cell cycle arrest in human HeLaS3 cells assessed as accumulation at G2/M phase at 1 uM after 24 hrs by flow cytometry; format: functional, cell-based; details: HeLa S3; outline: as §1
HeLa S3 [6] = test: Induction of apoptosis in human HeLaS3 cells assessed as DNA fragmentation after 48 hrs by agarose gel electrophoresis; format: functional, cell-based
Outline: (§3)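 HeLa S-3 cells exposed for 12–48 h, then pellets lysed in 0.6% sarcosine, 20 mM Tris-HCl pH 7.4, 20 mM EDTA. Lysate treated with RNase A for 2 h at 50 °C, then proteinase K overnight at 50 °C. DNA extracted with phenol/chloroform, run on 2% agarose in TAE at 50 V, stained with ethidium bromide, and visualised under UV.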

[7] = Cell cycle arrest in human HeLaS3 cells assessed as accumulation at sub-G1 phase at 5 uM after 12 hrs by flow cytometry; format: functional, cell-based; details: HeLa S3; outline: as §1
[8] = Cell cycle arrest in human HeLaS3 cells assessed as accumulation at S phase at 5 uM after 6 hrs by flow cytometry; format: functional, cell-based; details: HeLa S3; outline: as §1
HeLa S3 [9] = test: Induction of apoptosis in human HeLaS3 cells assessed as DNA fragmentation after 24 hrs by agarose gel electrophoresis; format: functional, cell-based; outline: as §3
[10] = Cell cycle arrest in human HeLaS3 cells assessed as accumulation at sub-G1 phase at 1 uM after 24 hrs by flow cytometry; format: functional, cell-based; details: HeLa S3; outline: as §1
[11] = Cell cycle arrest in human HeLaS3 cells assessed as accumulation at G1 phase at 5 uM after 6 hrs by flow cytometry; format: functional, cell-based; details: HeLa S3; outline: as §1
[12] = Cell cycle arrest in human HeLaS3 cells assessed as accumulation at G2/M phase at 5 uM after 12 hrs by flow cytometry; format: functional, cell-based; details: HeLa S3; outline: as §1
[13] = Cell cycle arrest in human HeLaS3 cells assessed as accumulation at G1 phase at 5 uM after 12 hrs by flow cytometry; format: functional, cell-based; details: HeLa S3; outline: as §1
[14] = Cell cycle arrest in human HeLaS3 cells assessed as accumulation at sub-G1 phase at 5 uM after 24 hrs by flow cytometry; format: functional, cell-based; details: HeLa S3; outline: as §1
[15] = Cell cycle arrest in human HeLaS3 cells assessed as accumulation at G1 phase at 5 uM after 24 hrs by flow cytometry; format: functional, cell-based; details: HeLa S3; outline: as §1
HeLa S3 [16] = test: Induction of apoptosis in human HeLaS3 cells assessed as appearance of fragmented nuclei at 5 times IC50 after 48 hrs by Hoechst staining; format: functional, cell-based
Outline: (§4)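 Stained with Hoechst 33342 (1 µg/ml) for 40 min at 37 °C. Nuclei were examined by confocal laser microscopy, and apoptosis was scored from chromatin condensation and fragmented nuclei.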

[17] = Cell cycle arrest in human HeLaS3 cells assessed as accumulation at S phase at 5 uM after 24 hrs by flow cytometry; format: functional, cell-based; details: HeLa S3; outline: as §1
[18] = Cell cycle arrest in human HeLaS3 cells assessed as accumulation at G1 phase at 1 uM after 12 hrs by flow cytometry; format: functional, cell-based; details: HeLa S3; outline: as §1
[19] = Cell cycle arrest in human HeLaS3 cells assessed as accumulation at G2/M phase at 1 uM after 6 hrs by flow cytometry; format: functional, cell-based; details: HeLa S3; outline: as §1
[20] = Cell cycle arrest in human HeLaS3 cells assessed as accumulation at G2/M phase at 5 uM after 24 hrs by flow cytometry; format: functional, cell-based; details: HeLa S3; outline: as §1
[21] = Cell cycle arrest in human HeLaS3 cells assessed as accumulation at S phase at 1 uM after 6 hrs by flow cytometry; format: functional, cell-based; details: HeLa S3; outline: as §1
[22] = Cell cycle arrest in human HeLaS3 cells assessed as accumulation at sub-G1 phase at 5 uM after 6 hrs by flow cytometry; format: functional, cell-based; details: HeLa S3; outline: as §1
[23] = Cell cycle arrest in human HeLaS3 cells assessed as accumulation at G1 phase at 1 uM after 6 hrs by flow cytometry; format: functional, cell-based; details: HeLa S3; outline: as §1
[24] = Cell cycle arrest in human HeLaS3 cells assessed as accumulation at S phase at 5 uM after 12 hrs by flow cytometry; format: functional, cell-based; details: HeLa S3; outline: as §1
[25] = Cell cycle arrest in human HeLaS3 cells assessed as accumulation at G2/M phase at 5 uM after 6 hrs by flow cytometry; format: functional, cell-based; details: HeLa S3; outline: as §1
[26] = Cell cycle arrest in human HeLaS3 cells assessed as effect on cdk2 protein level at 5 times IC50 by Western blot method; format: functional, cell-based; details: HeLa S3; outline: as §2
HeLa S3 [27] = test: Induction of apoptosis in human HeLaS3 cells assessed as appearance of fragmented nuclei at 10 times IC50 after 48 hrs by Hoechst staining; format: functional, cell-based; outline: as §4
[28] = Cell cycle arrest in human HeLaS3 cells assessed as increase in cdc2 protein level at 5 times IC50 by Western blot method; format: functional, cell-based; details: HeLa S3; outline: as §2
[29] = Cell cycle arrest in human HeLaS3 cells assessed as accumulation at G1 phase at 1 uM after 24 hrs by flow cytometry; format: functional, cell-based; details: HeLa S3; outline: as §1
[30] = Cell cycle arrest in human HeLaS3 cells assessed as accumulation at sub-G1 phase at 1 uM after 12 hrs by flow cytometry; format: functional, cell-based; details: HeLa S3; outline: as §1
[31] = Cell cycle arrest in human HeLaS3 cells assessed as accumulation at G2/M phase at 1 uM after 12 hrs by flow cytometry; format: functional, cell-based; details: HeLa S3; outline: as §1
[32] = Cell cycle arrest in human HeLaS3 cells assessed as accumulation at S phase at 1 uM after 24 hrs by flow cytometry; format: functional, cell-based; details: HeLa S3; outline: as §1
HeLa S3 [33] = test: Induction of apoptosis in human HeLaS3 cells assessed as DNA fragmentation upto 48 hrs by agarose gel electrophoresis; format: functional, cell-based; outline: as §3

SMILES: C[n+]1cc2[nH]c3ccccc3c2cc1NCc1ccccc1 [listing 1 of 2 here]
- IC50 ([1]; hela s3): 0.54 µM

SMILES: CNc1cc2c(cn1)[nH]c1ccccc12
- IC50 ([1]; Homo sapiens, HeLa S3): 101 µM

SMILES: c1ccc(CCNc2cc3c(cn2)[nH]c2ccccc23)cc1
- IC50 ([1]; Homo sapiens, HeLa S3): 22 µM

SMILES: CC(C)(C)CNc1cc2c(cn1)[nH]c1ccccc12
- IC50 ([1]; Homo sapiens, HeLa S3): 17 µM

SMILES: C[n+]1cc2[nH]c3ccccc3c2cc1NCc1ccccc1 [listing 2 of 2 here]
- Activity [2]: 8.7%
- Activity (HeLa S3 [3]): Active
- Activity [4]: 4.7%
- Activity [5]: 13.8%
- Activity (HeLa S3 [6]): Active
- Activity [7]: 3.2%
- Activity [8]: 13.8%
- Activity (HeLa S3 [9]): inactive
- Activity [10]: 34.6%
- Activity [11]: 29.7%
- Activity [12]: 78.5%
- Activity [13]: 6.1%
- Activity [14]: 6.9%
- Activity [15]: 4.4%
- Activity (HeLa S3 [16]): Active
- Activity [17]: 3.6%
- Activity [18]: 7.8%
- Activity [19]: 46.1%
- Activity [20]: 82.3%
- Activity [21]: 21.9%
- Activity [22]: 2.8%
- Activity [23]: 31.5%
- Activity [24]: 10%
- Activity [25]: 50.5%
- Activity [26]: inactive
- Activity (HeLa S3 [27]): Active
- Activity [28]: Active
- Activity [29]: 38.4%
- Activity [30]: 10.3%
- Activity [31]: 73.5%
- Activity [32]: 13.6%

SMILES: c1ccc2c(c1)[nH]c1cnc(NCC3CCCCC3)cc12
- Activity [2]: 10.5%
- Activity (HeLa S3 [3]): inactive
- IC50 ([1]; Homo sapiens, HeLa S3): 5.2 µM
- Activity [4]: 3.5%
- Activity [5]: 15.7%
- Activity [7]: 3%
- Activity [8]: 12.7%
- Activity [10]: 1.7%
- Activity [11]: 51%
- Activity [12]: 27.4%
- Activity [13]: 56.7%
- Activity [14]: 2.8%
- Activity [15]: 29.7%
- Activity (HeLa S3 [16]): inactive
- Activity (HeLa S3 [33]): inactive
- Activity [17]: 13.8%
- Activity [18]: 58.4%
- Activity [19]: 23.1%
- Activity [20]: 50.5%
- Activity [21]: 19.7%
- Activity [22]: 2.6%
- Activity [23]: 48.4%
- Activity [24]: 12.3%
- Activity [25]: 31.4%
- Activity (HeLa S3 [27]): Active
- Activity [29]: 68.2%
- Activity [30]: 2.5%
- Activity [31]: 28.9%
- Activity [32]: 14.7%

SMILES: COC(=O)c1ccc(CNc2cc3c(cn2)[nH]c2ccccc23)cc1
- IC50 ([1]; Homo sapiens, HeLa S3): 45 µM

SMILES: c1ccc(CCCNc2cc3c(cn2)[nH]c2ccccc23)cc1
- IC50 ([1]; Homo sapiens, HeLa S3): 21 µM

SMILES: COC(=O)c1cccc(CNc2cc3c(cn2)[nH]c2ccccc23)c1
- IC50 ([1]; Homo sapiens, HeLa S3): 17 µM
